Reference: ChEMBL document CHEMBL4390651, “Indole based antimalarial compounds targeting the melatonin pathway: Their design, synthesis and biological evaluation” (Eur J Med Chem, 2019)
The source made the active and inactive calls. The rule behind the calls is not given here.

Tests used:
Plasmodium falciparum [1] = test: Antimalarial activity against Plasmodium falciparum 3D7 ring stage synchronized forms infected in human erythrocytes assessed as inhibition of parasite proliferation at 5 uM incubated for 48 hrs by Giemsa-staining method; format: functional; details: 3D7, 48 h
Method in brief: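 P. falciparum 3D7 grown in human O+ erythrocytes at 5% hematocrit in RPMI 1640 with NaHCO3, albumax, gentamicin and hypoxanthine, at 37 °C under 90% N2/5% CO2/5% O2. Single-concentration screen read as % inhibition of parasite proliferation. Mean of three experiments, each in triplicate.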

Plasmodium falciparum [2] = test: Antimalarial activity against trophozoite stage of Plasmodium falciparum 3D7 infected in human erythrocytes assessed as parasite survival level at 10 uM incubated for 48 hrs by Giemsa staining-based microscopic analysis (reference value: 43.65 +/- 5.16%); format: functional; details: 3D7, 48 h
[3] = target: Melatonin receptor type 1A (Homo sapiens) (UniProt P48039); test: Inhibition of human MTNR1 receptor at 500 nM to 5 uM using TMB as substrate preincubated for 1 hr followed by substrate addition by ELISA relative to control
Method in brief: (§1)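 ELISA kit format: compounds incubated 1 h with MTNR1 receptor (5 ng/mL), melatonin as control. TMB substrate, stop solution, OD read at 450 nm; expressed as % inhibition.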

[4] = Stability of the compound in phosphate buffer at pH 7.4 assessed as compound remaining at 1 mg/ml incubated for 0 to 24 hrs by HPLC analysis relative to control; format: physicochemical; details: for Stability: buffer
Method in brief: (§2)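 Compound stock in acetonitrile was added to 1.0 mL of fresh 0.01 N HCl (pH 2.0) or phosphate buffer (pH 7.4), held at 37 °C, and the amount remaining was measured by HPLC at intervals from 0 to 24 h.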

[5] = Stability of the compound in 0.01 N HCL at pH 2.0 assessed as compound remaining at 1 mg/ml incubated for 0 to 24 hrs by HPLC analysis relative to control; format: physicochemical; details: for Stability: buffer; method in brief: as §2
Plasmodium falciparum [6] = test: Antimalarial activity against trophozoite stage of Plasmodium falciparum 3D7 infected in human erythrocytes assessed as parasite survival level at 10 uM measured immediately at 0 hrs by Giemsa staining-based microscopic analysis (reference value: 3.55 +/- 5.02%); format: functional; details: 3D7, 0 h
Plasmodium falciparum [7] = test: Antimalarial activity against schizont stage of Plasmodium falciparum 3D7 infected in human erythrocytes assessed as parasite survival level at 10 uM measured immediately at 0 hrs by Giemsa staining-based microscopic analysis (reference value: 0%); format: functional; details: 3D7, 0 h
Plasmodium falciparum [8] = test: Antimalarial activity against ring stage of Plasmodium falciparum 3D7 infected in human erythrocytes assessed as parasite survival level at 10 uM incubated for 48 hrs by Giemsa staining-based microscopic analysis (reference value: 51.3 +/- 1.83%); format: functional; details: 3D7, 48 h
Plasmodium falciparum [9] = test: Antimalarial activity against ring stage of Plasmodium falciparum 3D7 infected in human erythrocytes assessed as parasite survival level at 10 uM measured immediately at 0 hrs by Giemsa staining-based microscopic analysis (reference value: 96.4 +/- 5.09%); format: functional; details: 3D7, 0 h
Plasmodium falciparum [10] = test: Antimalarial activity against chloroquine resistant Plasmodium falciparum RKL9 infected in human erythrocytes assessed as reduction in parasitemia incubated for 0 to 48 hrs by Giemsa staining-based microscopic analysis; format: functional, organism-based
Method in brief: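 Sorbitol-synchronized ring-stage culture at 1% parasitemia, 5% hematocrit in human O+ erythrocytes (RPMI 1640, 0.5% albumax, hypoxanthine, gentamicin; 37 °C, 5% CO2/5% O2/90% N2). Compounds at […] for 48 h. Parasitemia counted on Giemsa-stained smears at 0 and 48 h. DMSO control. Mean of three independent experiments ±SD.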

Plasmodium falciparum [11] = test: Antimalarial activity against schizont stage of Plasmodium falciparum 3D7 infected in human erythrocytes assessed as parasite survival level at 10 uM incubated for 48 hrs by Giemsa staining-based microscopic analysis (reference value: 5 +/- 7.07%); format: functional; details: 3D7, 48 h
Plasmodium falciparum [12] = test: Antimalarial activity against synchronized ring stage of Plasmodium falciparum 3D7 infected in human erythrocytes assessed as inhibition of parasite growth incubated for 48 hrs by Giemsa staining-based microscopic analysis; format: functional, organism-based; details: 3D7, 48 h
Method in brief: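 Sorbitol-synchronized ring-stage 3D7 in human O+ erythrocytes was exposed to four concentrations (1, 5, 10 and 20) for 48 h. Parasitemia was counted on Giemsa smears and IC50 taken from the dose-response curve. Mean ± SD of three independent experiments.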

Plasmodium falciparum [13] = test: Antimalarial activity against synchronized ring stage of Plasmodium falciparum 3D7 infected in human erythrocytes assessed as inhibition of parasite growth at 10 uM incubated for 0 to 48 hrs by Giemsa staining-based microscopic analysis; format: functional
Method in brief: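 3D7 was sorbitol-synchronized to ring stage at 1% parasitemia, cultured in human O+ erythrocytes (5% hematocrit, RPMI 1640/albumax, 37 °C, low-O2 gas), and exposed for 48 h, with DMSO as control. Giemsa smears at 0, 12, 24, 36 and 48 h gave parasitemia and stage morphology. Mean ± SD of three independent experiments.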

Plasmodium falciparum [14] = test: (§3) Antimalarial activity against ring stage of Plasmodium falciparum infected in human erythrocytes assessed as protection against melatonin-induced parasite synchronization by measuring parasitemia 5 uM incubated for 48 hrs by Giemsa staining-based microscopic analysis (reference value: 11.80 +/- 9.19%); format: functional
Plasmodium falciparum [15] = test: (§4) Antimalarial activity against schizont stage of Plasmodium falciparum infected in human erythrocytes assessed as protection against melatonin-induced parasite synchronization by measuring parasitemia 1 uM incubated for 48 hrs by Giemsa staining-based microscopic analysis (reference value: 0%); format: functional
Plasmodium falciparum [16] = test: as §3, with “against troph” for “against ring”, “parasitemia 1” for “parasitemia 5”, “value: 88.20” for “value: 11.80”; format: functional
Plasmodium falciparum [17] = test: as §4, with “mixed” for “schizont”, “parasitemia at” for “parasitemia”, “measured immediately at 0” for “incubated for 48”, “1.05 +/- 0.07%)” for “0%)”; format: functional
Plasmodium falciparum [18] = test: (§5) Antimalarial activity against mixed stage of Plasmodium falciparum infected in human erythrocytes assessed as protection against melatonin-induced parasite synchronization by measuring parasitemia at 5 uM measured immediately at 0 hrs by Giemsa staining-based microscopic analysis (reference value: 1.05 +/- 0.07%); format: functional
Plasmodium falciparum [19] = test: Antimalarial activity against schizont stage of Plasmodium falciparum infected in human erythrocytes assessed as protection against melatonin-induced parasite synchronization by measuring parasitemia 5 uM incubated for 48 hrs by Giemsa staining-based microscopic analysis (reference value: 0%); format: functional
Plasmodium falciparum [20] = test: as §4, with “measured immediately” for “incubated for 48 hrs”, “23.25 +/- 0.35%)” for “0%)”; format: functional
Plasmodium falciparum [21] = test: as §3, with “1” for “5”; format: functional
Plasmodium falciparum [22] = test: as §3, with “against mixed” for “against ring”, “parasitemia at” for “parasitemia”, “value: 4.76” for “value: 11.80”, “+/- 0.61%)” for “+/- 9.19%)”; format: functional
Plasmodium falciparum [23] = test: as §5, with “schizont” for “mixed”, “parasitemia” for “parasitemia at”, “immediately” for “immediately at 0 hrs”, “23.25” for “1.05”, “0.35%)” for “0.07%)”; format: functional
Plasmodium falciparum [24] = test: as §5, with “troph” for “mixed”, “1” for “at 5”, “immediately” for “immediately at 0 hrs”, “52.50” for “1.05”, “0.70%)” for “0.07%)”; format: functional
Plasmodium falciparum [25] = test: as §4, with “mixed” for “schizont”, “parasitemia at” for “parasitemia”, “4.76 +/- 0.61%)” for “0%)”; format: functional
Plasmodium falciparum [26] = test: as §5, with “troph” for “mixed”, “parasitemia” for “parasitemia at”, “immediately” for “immediately at 0 hrs”, “52.50” for “1.05”, “0.70%)” for “0.07%)”; format: functional
Plasmodium falciparum [27] = test: as §5, with “ring” for “mixed”, “parasitemia” for “parasitemia at”, “immediately” for “immediately at 0 hrs”, “23.90” for “1.05”, “0.84%)” for “0.07%)”; format: functional
Plasmodium falciparum [28] = test: as §3, with “against troph” for “against ring”, “value: 88.20” for “value: 11.80”; format: functional
Plasmodium falciparum [29] = test: as §5, with “ring” for “mixed”, “1” for “at 5”, “immediately” for “immediately at 0 hrs”, “23.90” for “1.05”, “0.84%)” for “0.07%)”; format: functional
Plasmodium falciparum [30] = test: Antimalarial activity against Plasmodium falciparum 3D7 infected in human erythrocytes assessed as reduction in [3H]hypoxanthine incorporation pretreated for 24 hrs followed by [3H]hypoxanthine addition and measured after 48 hrs by scintillation counting method
[31] = target: Melatonin receptor type 1A (Homo sapiens) (UniProt P48039); test: Inhibition of human MTNR1 receptor at 500 nM using TMB as substrate preincubated for 1 hr followed by substrate addition by ELISA relative to control; method in brief: as §1
[32] = target: Melatonin receptor type 1A (Homo sapiens) (UniProt P48039); test: Inhibition of human MTNR1 receptor at 1 uM using TMB as substrate preincubated for 1 hr followed by substrate addition by ELISA relative to control; method in brief: as §1
[33] = target: Melatonin receptor type 1A (Homo sapiens) (UniProt P48039); test: Inhibition of human MTNR1 receptor at 5 uM using TMB as substrate preincubated for 1 hr followed by substrate addition by ELISA relative to control; method in brief: as §1

Chain of Melatonin receptor type 1A (Homo sapiens) (P48039 whole entry): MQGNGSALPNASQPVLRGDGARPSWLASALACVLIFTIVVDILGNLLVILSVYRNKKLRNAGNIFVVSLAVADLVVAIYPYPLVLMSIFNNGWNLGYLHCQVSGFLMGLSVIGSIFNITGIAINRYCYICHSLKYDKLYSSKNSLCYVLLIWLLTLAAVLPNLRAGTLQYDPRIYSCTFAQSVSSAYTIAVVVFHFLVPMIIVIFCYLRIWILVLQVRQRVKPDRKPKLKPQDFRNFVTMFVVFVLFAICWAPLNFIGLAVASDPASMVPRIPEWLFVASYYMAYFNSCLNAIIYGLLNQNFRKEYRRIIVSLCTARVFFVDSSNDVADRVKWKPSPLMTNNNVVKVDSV

| SMILES | survival at 10 µM (Plasmodium falciparum [2]) | survival at 10 µM (Plasmodium falciparum [6]) | survival at 10 µM (Plasmodium falciparum [7]) | survival at 10 µM (Plasmodium falciparum [8]) | survival at 10 µM (Plasmodium falciparum [9]) | inhibition (Plasmodium falciparum [10]) | survival at 10 µM (Plasmodium falciparum [11]) | IC50 (Plasmodium falciparum [12]) | growth inhibition (GI) (Plasmodium falciparum [13]) | also measured |
| --- | --- | --- | --- | --- | --- | --- | --- | --- | --- | --- |
| C/N=C(/c1ccc(OC)cc1F)c1[nH]c2ccccc2c1CCNC(=O)OC |  |  |  |  |  |  |  |  |  | inhibition at 5 µM (Plasmodium falciparum [1]): 47% |
| CC/N=C(/c1ccc(C)cc1)c1[nH]c2ccccc2c1CCNC(=O)OC | 97.5% | 7% | 0% | 0% | 93% | Dose dependent effect | 2.5% | 4280 nM | Active | inhibition [3]: inactive; Stability [4]: Unstable; remaining at 1 mg/ml ([5]; 0.01 N HCl, read-out: Stability): 20% |
| CC(=O)NCCc1c(Cc2ccccc2)[nH]c2ccccc12 [LUZINDOLE] | 38.4% | 8% | 0.5% | 61.6% | 91.5% |  | 0% |  | Active | Activity (Plasmodium falciparum [14]): 21.97%; Activity (Plasmodium falciparum [15]): 0%; Activity (Plasmodium falciparum [16]): 80.9%; Activity (Plasmodium falciparum [17]): 1.1%; Activity (Plasmodium falciparum [18]): 1.03%; inhibition at 5 µM (Plasmodium falciparum [1]): 48%; Activity (Plasmodium falciparum [19]): 0.88%; Activity (Plasmodium falciparum [20]): 25.8%; Activity (Plasmodium falciparum [21]): 19.1%; Activity (Plasmodium falciparum [22]): 2.56%; Activity (Plasmodium falciparum [23]): 24%; Activity (Plasmodium falciparum [24]): 50.5%; Activity (Plasmodium falciparum [25]): 2.88%; Activity (Plasmodium falciparum [26]): 51.9%; Activity (Plasmodium falciparum [27]): 23.75%; Activity (Plasmodium falciparum [28]): 77.15%; Activity (Plasmodium falciparum [29]): 23% |
| CC(C)=C[C@H]1C[C@](C)(/C=C/c2[nH]c3ccccc3c2CCN(C)C)n2c1c(CCN(C)C)c1ccccc12 |  |  |  |  |  |  |  |  |  | IC50 (Plasmodium falciparum [30]): 150 to 1420 nM |
| CC/N=C(/c1cc(C(F)(F)F)cc(C(F)(F)F)c1)c1[nH]c2ccc(OC)cc2c1CCNC(=O)OC | 17.5% | 7% | 0.5% | 68.5% | 92.5% | Dose dependent effect | 14% | 2730 nM | Active | inhibition [31]: 60%; remaining at 1 mg/ml ([4]; phosphate buffer, read-out: Stability): 60%; inhibition [32]: 80%; Stability [5]: Unstable; inhibition [33]: 70% |
| C/N=C(/c1ccccc1)c1[nH]c2ccccc2c1CCNC(=O)OC | 77.5% | 4.15% | 0% | 17.5% | 95.8% | Dose dependent effect | 5% | 890 nM | Active | Stability [4]: Unstable; Stability [5]: Unstable |
| CNCCc1c(/C=C/[C@@]2(C)C[C@H](C=C(C)C)c3c(CCNC)c4ccccc4n32)[nH]c2ccccc12 |  |  |  |  |  |  |  |  |  | IC50 (Plasmodium falciparum [30]): 150 to 1420 nM |
